Wee1 stabilizer – Wee1 degradation inhibitors, primary screen, cell-based, HeLa, Wee1K328M-luciferase, luminescence. Wee1-like protein kinase (Homo sapiens), P30291. HeLa Luc-Wee1K328M stability; 100% = proteasome inhibitor MG132 effect. reporter increase, % at 5 µM. 1.2% of 220,000 active;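 active = activation above the mean of all tested compounds plus 3 SD, set per screening run, cut at about 8.8% in these data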;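 also: cells exposed to compound for 20 h before luminescence read; 0% = DMSO alone and 100% = MG132 at 30 µM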
FLuc inh counter – firefly luciferase enzyme inhibitors, primary screen, artefact control for luciferase-based inhibitor screens, biochemical, luminescence, ATPLite; Luciferin 4-monooxygenase (Photinus pyralis), P08659; 10 min; inhibition, % at 10 µM; 1.5% of 200,000 active;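 active = inhibition above about 50% when tested at 10 µM, limit read from the data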
Target sequence (P08659 whole entry, looked up): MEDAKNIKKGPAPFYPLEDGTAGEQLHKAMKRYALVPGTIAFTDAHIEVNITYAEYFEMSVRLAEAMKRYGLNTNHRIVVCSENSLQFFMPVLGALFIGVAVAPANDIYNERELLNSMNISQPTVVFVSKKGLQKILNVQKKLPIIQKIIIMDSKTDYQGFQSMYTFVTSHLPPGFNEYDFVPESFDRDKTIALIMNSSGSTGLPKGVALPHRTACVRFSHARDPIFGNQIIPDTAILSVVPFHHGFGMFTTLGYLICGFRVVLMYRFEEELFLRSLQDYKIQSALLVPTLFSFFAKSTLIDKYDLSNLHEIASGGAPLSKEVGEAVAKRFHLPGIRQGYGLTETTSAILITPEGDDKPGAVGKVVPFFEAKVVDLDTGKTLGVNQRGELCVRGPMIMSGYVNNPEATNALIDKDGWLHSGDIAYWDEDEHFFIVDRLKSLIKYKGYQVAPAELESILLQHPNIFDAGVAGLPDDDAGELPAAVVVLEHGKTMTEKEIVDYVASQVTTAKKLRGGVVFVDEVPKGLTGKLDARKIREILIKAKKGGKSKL
FLuc stim CS – FLuc activators, initial screening, artefact control for FLuc-dependent activation tests, biochemical, ATPlite luminescence | Luciferin 4-monooxygenase (Photinus pyralis), P08659 | AID 1027, 2008 | 200,000 tested, under 10 active | ATPlite luciferase biochemical, 10 min; 0 = ATP-free wells, 1 = DMSO control | activation factor at 10 µM;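 active = luciferase activation factor, scaled between plate controls, of at least 2 with compound at 10 µM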
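Material: Luciferase/luciferin reagent mix; Doses: test compounds dosed from 2 mM stocks in 100% DMSO; Schedule: 10 min incubation after luciferase reagent addition, room temperature; Measured by: luminescence from luciferase reaction; Read-out: luminescence gain marking luciferase activators.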
PPC-1+TRAIL kill – compounds killing PPC-1 cancer cells with TRAIL present, primary screen, TRAIL potentiator project, ATPLite luminescence, uHTS; PPC-1 cells + TRAIL, ATPLite viability luminescence; cell killing (% activity), % at 4 µM or 5 µM; 0.41% of 220,000 active; AID 1443, 2008;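 active = cell killing above 50% in the first pass at 4 µM, then a duplicate retest at 5 µM averaging 50% or more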;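 also: plate controls were cells with TRAIL plus DMSO for no effect and medium-only wells lacking cells for full effect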
PKD1 kinase inh – inhibitors of human PKD1 kinase, biochemical, fluorescence polarization | PKD1 kinase fluorescence polarization assay | inhibition, % (test concentration not listed) | Serine/threonine-protein kinase D1 (Homo sapiens), Q15139 | 0.056% of 200,000 active; in the data active = inhibition above about 50%
TRAIL sens C8 – viability loss with TRAIL in NB7+C8 cells, primary screen, TRAIL sensitizer project, cell-based, ATPlite luminescence. 1% of 360,000 active. AID 624354, 2012. inhibition (viability loss, TRAIL sensitization), % at 10 µM;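 active = compounds causing at least 50% loss of cell viability in the single-dose screen, relative to plate controls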
Numbers without * were called inactive; nt = not tested or not shown. Sampled rows, rich in hits. Any-hit rate of the full collection: about 2.2%.

SMILES	Wee1 stabilizer	FLuc inh counter	FLuc stim CS	PPC-1+TRAIL kill	PKD1 kinase inh	TRAIL sens C8
CC(=O)c1ccccc1NC(=O)c1ccc(OCc2c(C)noc2C)cc1	nt	nt	nt	nt	nt	1
CN(C)c1ccc(C2NC(=O)c3ccccc3N2)cc1 (configuration not stated)	nt	nt	nt	nt	nt	65*
CC(N)c1csc(NC(=O)c2cc(C(C)(C)C)nn2Cc2ccccc2)n1 (configuration not stated)	nt	nt	nt	nt	nt	0
CCc1ccc2oc(C(=O)NCCc3ccc(S(N)(=O)=O)cc3)cc(=O)c2c1	nt	nt	nt	nt	nt	-7
CCN1CCN(Cc2ccc(NC(=O)Nc3ccccc3Cl)cc2)CC1	-1	66*	0.3	30	5	39
O=C(/C=C/c1cccs1)Nc1scc(-c2ccccc2)c1C(=O)O	2	81*	0.2	12	-1	30
O=C(Nc1ncccn1)c1ccc([N+](=O)[O-])cc1	-1	0	1	1	1	-3
CC(=O)NC(c1ccc(Cl)cc1)c1ccc2cccnc2c1O (configuration not stated)	nt	nt	nt	nt	nt	23
Cc1cccc(-c2noc(-c3ccc4c(c3)OCO4)n2)c1	3	82*	0.2	34	-2	61*
COc1ccc(-c2cc(CNc3nc(NC(C)C)nc4cc(-c5ccccc5)sc34)on2)cc1	nt	nt	nt	nt	nt	80*
c1cncc(-c2nnc(-c3cccs3)o2)c1	6	-2	1	2	-10	2
Nc1ccc2nc(-c3ccccc3)[nH]c2c1	0	57*	0.4	38	-10	26
CCN(CC)S(=O)(=O)c1cccc(NC(=O)Nc2cccc(C(F)(F)F)c2)c1	0	5	1	6	0	65*
CCOc1ccc(-n2c(C)cc(C(=O)CCl)c2C)cc1	9	-4	1	-19	6	53*
O=C(O)c1ccc2nc(-c3ccccc3)sc2c1	1	44	0.6	22	1	18
COc1ccc(-c2cccc(NC(=O)c3ccco3)c2)nn1	nt	nt	nt	nt	nt	4
O=c1c2sc(-c3ccccc3)cc2nc2n1CCCCC2	9.9*	nt	nt	8	nt	18
COc1ccc(C(C[N+](=O)[O-])c2c(-c3ccccc3)cc3ccccn23)cc1OC (configuration not stated)	-2	-6	1.1	10	-7	11
CC(=O)C1=C(O)C(=O)N(c2nccs2)C1c1ccc(Br)cc1 (configuration not stated)	9.1*	-1	1	9	-11	-10
Cc1ccc(CNc2nc(C)cs2)cc1	nt	nt	nt	nt	nt	33
O=C(NC(=S)Nc1ccccn1)c1ccco1	3	28	0.7	11	15	23
COc1ccc(/C=N/Nc2nc3ccccc3o2)cc1O	2	66*	0.3	44	5	47
Cc1c(NC(=O)c2cc(-c3ccccc3)nc3ccccc23)c(=O)n(-c2ccccc2)n1C	nt	nt	nt	nt	nt	-1
CC1=C(C)CC(C(=O)Nc2ccc(C(=O)N3CCOCC3)cc2)C(C(=O)O)C1 (configuration not stated)	-4	0	1	3	-7	-4
Cc1cccc(N/C(N)=N/c2nc(CSc3ccc(Cl)cc3)cc(=O)[nH]2)c1	11*	nt	nt	17	nt	nt
SMILES	Wee1 stabilizer	FLuc inh counter	FLuc stim CS	PPC-1+TRAIL kill	PKD1 kinase inh	TRAIL sens C8
O=C(CNC(=O)c1ccc(Cl)cc1)NNC(=O)c1ccc(Br)cc1	nt	nt	nt	nt	nt	8
CCN(Cc1ccccc1)C(=O)CCc1nc(CN2CCN(C(=O)c3ccc([N+](=O)[O-])cc3)CC2)no1	nt	nt	nt	nt	nt	7
CN(C(=O)c1cccc(NC(=O)Cc2cccc(NC(=O)C3CCCN(C(=O)c4ccccc4)C3)c2)c1)C1CC1 (configuration not stated)	nt	nt	nt	nt	nt	-2
CCOC(=O)c1[nH]c(C)c(C(=O)c2ccc(C)cc2)c1C	9.5*	-2	1	-7	2	-41
Cc1cccc(NC(=O)CCCSc2nc3ccccc3[nH]2)c1	10*	-2	1	19	1	7
COC(=O)c1cc(S(=O)(=O)N2CCN(c3cccc(OC)c3)CC2)cn1C	nt	nt	nt	nt	nt	3
CC(C)Oc1ccc2c(=O)c(-c3ccccc3)coc2c1	2	61*	0.4	37	-9	21
COc1ccc(N2C(=O)C(CC(=O)Nc3ccccc3)N(Cc3ccccn3)C2=S)cc1 (configuration not stated)	9.1*	-3	1	11	5	13
Cc1ccc(C(=O)N/C(=C\c2cn(S(=O)(=O)N(C)C)c3ccccc23)C(=O)NCCCN2CCOCC2)cc1	nt	nt	nt	nt	nt	-6
N#Cc1ccc(C(=O)OCC(=O)Nc2cccnc2Cl)cc1	nt	nt	nt	nt	nt	0
O=C1CCCCC1Sc1nnc(-c2ccc3c(c2)OCO3)o1 (configuration not stated)	-4	89*	0.1	6	-1	53*
N#Cc1c(NC(=O)c2ccco2)sc2c1CCC2	nt	nt	nt	nt	nt	-2
Cc1ccc(C2=NS(=O)(=O)N(C)C(C(=O)NCc3cccs3)=C2)cc1	nt	nt	nt	nt	nt	56*
COc1ccc(C)cc1NC(=O)COC(=O)c1ccccc1SCC(=O)N1CCCC1	nt	nt	nt	nt	nt	-5
CC(C)CCn1c(=O)c2sccc2n2c(CCCC(=O)N3CCN(c4ccccn4)CC3)nnc12	nt	nt	nt	nt	nt	-6
CCCCNc1nc2ccccc2[nH]1	-2	2	1	25	0	-8
O=C(/C=C/c1ccc([N+](=O)[O-])cc1)Nc1ncc([N+](=O)[O-])s1	22*	61*	0.4	18	3	59*
CC(C)c1ccc(NC(=O)CSc2ncccc2C(=O)Oc2cccc([N+](=O)[O-])c2)cc1	2	2	1	28	-3	67*
Cn1cnc(Sc2ncnc3nc[nH]c23)c1[N+](=O)[O-]	-4	nt	nt	4	nt	62*
COc1cc(Cl)c(C)cc1NCC(=O)Nc1cccc(S(=O)(=O)N2CCCC2)c1	nt	nt	nt	nt	nt	-2
Clc1ncccc1-c1nnn(-c2ccccc2)n1	2	70*	0.3	42	-3	35
Cc1csc(SCC(=O)NC(C)c2ccc(F)cc2)n1 (configuration not stated)	0	0	1	8	-7	-1
Cc1ccc(C)c(NC(=O)C2(C)CCCN2C(=O)C(C)C)c1 (configuration not stated)	nt	nt	nt	nt	nt	-22
COc1ccc(-n2nnnc2SCC(=O)NC2CC2)cc1	nt	nt	nt	nt	nt	3
Cn1c(SCc2ccccc2)nnc1-c1ccc2nonc2c1	0	nt	nt	18	nt	-3
Cc1ccc(C(=O)CCC(=O)OCC(=O)NNC(=O)c2ccc([N+](=O)[O-])cc2)cc1	nt	nt	nt	nt	nt	-15

Bioassay records: PubChem, several laboratories
